Measurements from different studies.
Protocols differ between the studies behind these lines.
Target: Interleukin-1 receptor-associated kinase 3 (IRAK3, Homo sapiens, UniProt Q9Y616)
One construct used (Q9Y616 1-596): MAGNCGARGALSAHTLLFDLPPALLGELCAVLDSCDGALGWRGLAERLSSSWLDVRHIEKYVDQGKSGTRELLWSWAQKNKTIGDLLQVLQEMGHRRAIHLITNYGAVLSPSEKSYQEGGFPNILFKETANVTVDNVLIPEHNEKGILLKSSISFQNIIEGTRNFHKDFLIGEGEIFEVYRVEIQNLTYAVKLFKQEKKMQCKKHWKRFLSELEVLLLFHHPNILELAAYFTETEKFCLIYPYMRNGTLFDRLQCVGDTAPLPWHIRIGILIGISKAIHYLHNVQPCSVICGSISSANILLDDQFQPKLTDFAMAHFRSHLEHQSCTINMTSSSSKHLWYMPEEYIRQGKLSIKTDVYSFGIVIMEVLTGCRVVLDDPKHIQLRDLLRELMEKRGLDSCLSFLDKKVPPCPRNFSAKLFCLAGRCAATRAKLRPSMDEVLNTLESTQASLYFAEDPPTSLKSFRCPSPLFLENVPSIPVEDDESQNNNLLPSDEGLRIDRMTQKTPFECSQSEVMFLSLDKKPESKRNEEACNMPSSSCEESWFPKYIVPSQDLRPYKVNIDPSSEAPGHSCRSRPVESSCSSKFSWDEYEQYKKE

Structure (SMILES) | assay | setting | remaining binding [%]
COc1cnc(Nc2cccc(S(N)(=O)=O)c2)nc1N1CCN(c2ccccc2)CC1 | binding, competition with immobilised ligand | 1 µM | 100
CC1CCCN1c1nccc(-c2cnn3ncccc23)n1 (centres unmarked) | binding | 1 µM | 72
CS(=O)(=O)N1CCCC(NC(=O)[C@H](CCC2CCCCC2)NC(=O)c2ccc(CNc3ncnc4c3nnn4-c3ccccc3)cc2)C1 (some centres unmarked) | cell-free assay, competition with immobilised ligand | 0.1 µM | 100
O=C(c1ccc(Nc2ncc(Cl)c(-c3cc4ccccc4s3)n2)cc1)N1CCC(N2CCCC2)CC1 | binding, competition with immobilised ligand | 1 µM | 6
FC(F)(F)Oc1cccc(-c2cnc3ccc(-c4ccncc4)nn23)c1 | cell-free assay, competition with immobilised ligand | 5 µM | 7.6
CN(C(=O)c1ccccc1)c1cc(N(C)c2ccc3c(c2)CCc2ccc(C(=O)NCCN4CCOCC4)cc2C3=O)ccc1F | cell-free assay, competition with immobilised ligand | 1 µM | 91
CCN1CCN(Cc2ccc(C(=O)Nc3ccc(C)c(Oc4ccc5c(c4)CC(=O)N5)c3)cc2C(F)(F)F)CC1 | binding, competition with immobilised ligand | 1 µM | 100
C=CC(=O)N1CCC(C(=O)NCC(=O)N2CCN(c3nc(-c4cnc(N)nc4C(F)F)nc(N4CCOCC4)n3)CC2)CC1 | binding, competition with immobilised ligand | 1 µM | 89
O=C(NCCCN1CCOCC1)c1ccc(Nc2ncc(Cl)c(-c3ccc(Cl)s3)n2)cc1 | binding, competition with immobilised ligand | 1 µM | 13
O=C(NCc1ncc(C(F)(F)F)cc1Cl)c1ccc2c(c1)C1(CCS(=O)(=O)CC1)[C@H](C1CC1)N2S(=O)(=O)c1ccc(F)cc1 | cell-free assay, competition with immobilised ligand | 1 µM | 99
CN(C)c1nccc(-c2cnn3ncccc23)n1 | binding | 1 µM | 100
O=C1CCc2cc(Nc3cc(OC4CCOCC4)c([N+](=O)[O-])cc3Cl)ccc2N1 | cell-free assay, competition with immobilised ligand | 1 µM | 98
C[C@@H]1CCN(c2nccc(-c3cnn4ncccc34)n2)C1 | binding | 1 µM | 52
O=C(Nc1c[nH]nc1C(=O)NC1CCNCC1)c1cc(F)cc(F)c1 | binding, competition with immobilised ligand | 1 µM | 100
O=C(c1ccc(Nc2nccc(-c3cc4ccccc4s3)n2)cc1)N1CCC(N2CCCC2)CC1 | binding, competition with immobilised ligand | 1 µM | 14
CN(C)c1ncc(F)c(-c2cnn3ncccc23)n1 | binding | 1 µM | 100
N#Cc1ccc(Nc2ccc3[nH]c(=O)[nH]c3c2)c(Cl)c1 | cell-free assay, competition with immobilised ligand | 1 µM | 94
F[C@@H]1CCN(c2nccc(-c3cnn4ncccc34)n2)C1 | binding | 1 µM | 100
CN(c1ccnc(CNc2nc(Nc3ccc4c(c3)CC(=O)N4)ncc2C(F)(F)F)n1)S(C)(=O)=O | cell-free assay, competition with immobilised ligand | 1 µM | 11
CNC(=O)[C@@H]1CC[C@@H](n2c(-c3ccc4cnccc4c3)nc3ccc(C(=O)NCc4cccc(C(N)=O)c4)cc32)C1 | binding, competition with immobilised ligand | 1 µM | 97
